Blank lines part the entries; values can stand above or below the compound they belong to.
Key:
[1] = test system: doxorubicin-sensitive K562 leukemia cells; assay: Cell viability, resazurin assay, K562; assay type: cell-based, human; conditions: for cell viability percentage vs control group: K562, 48, 72, and 96 h
In short: (§1)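 Cells seeded at 5×10^4 cells mL⁻¹ and exposed to a range of test compound concentrations for 48, 72 and 96 h. Resazurin solution (0.1 mg mL⁻¹) was then added, followed by a further 4 h incubation. Fluorescence was read at ex 570/em 590 nm. % viability = (F treated/F untreated control) × 100. Three independent experiments, mean ± S.E.; Student's t-test versus untreated control, p<0.05.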

[2] = Cell viability, resazurin assay, K562; assay type: cell-based, human; conditions: human, K562 cells (doxorubicin-sensitive leukemia)
In short: as §1

[3] = target: human serum albumin (HSA) (Homo sapiens, UniProt P02768); assay: Fluorescence quenching of HSA by 4-HBA or VA; assay type: binding; conditions: for fluorescence quenching mechanism: from temperature dependence of Ksv and Kq; for quenching rate constant Kq ± SE: τ0 5 ns; for enthalpy change ΔH / entropy change ΔS: from Kb at 298 and 310 K
Chain of human serum albumin (HSA) (P02768 25-609): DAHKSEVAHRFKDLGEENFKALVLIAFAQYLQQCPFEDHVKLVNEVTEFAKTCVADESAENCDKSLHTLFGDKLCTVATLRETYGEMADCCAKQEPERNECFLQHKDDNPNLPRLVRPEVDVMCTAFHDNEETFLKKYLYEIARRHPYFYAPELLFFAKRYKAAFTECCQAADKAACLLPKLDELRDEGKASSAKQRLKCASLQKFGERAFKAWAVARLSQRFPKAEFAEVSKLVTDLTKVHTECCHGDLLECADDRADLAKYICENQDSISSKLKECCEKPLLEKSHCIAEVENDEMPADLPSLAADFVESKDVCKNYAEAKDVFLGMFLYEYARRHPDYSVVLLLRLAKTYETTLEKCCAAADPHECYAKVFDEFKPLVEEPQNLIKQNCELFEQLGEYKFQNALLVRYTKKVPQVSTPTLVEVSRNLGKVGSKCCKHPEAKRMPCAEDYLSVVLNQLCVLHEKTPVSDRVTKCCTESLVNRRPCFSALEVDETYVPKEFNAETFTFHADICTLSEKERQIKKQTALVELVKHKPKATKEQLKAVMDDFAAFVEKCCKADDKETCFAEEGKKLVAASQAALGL
In short: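 HSA (1 μM) in PBS was titrated with test compound to final 0–10,000 μM. Intrinsic fluorescence was recorded at ex 280 nm, em 290–500 nm, slits 5 nm, 1.0 cm cell, at 298 and 310 K and pH 6, 7.4 and 8. Intensity at 342 nm was fitted by Stern–Volmer (τ0 5 ns) for KSV/Kq and by double-log plot for Kb and n. ΔH, ΔS and ΔG were derived from these fits.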

K562 cancer cells = assay: Cell morphological observation by light microscope, K562; assay type: cell-based, human; conditions: high concentrations (10 mM shown at 72 h), also at 48 and 96 h
[4] = test system: doxorubicin-resistant K562/Dox (P-glycoprotein-overexpression) leukemia cells; assay: Cell viability, resazurin assay, K562/Dox; assay type: cell-based, human; conditions: K562/Dox, 48, 72, and 96 h
In short: as §1

[5] = Cell viability, resazurin assay, K562/Dox; assay type: cell-based, human; conditions: human
In short: as §1

[6] = 0.01, 0.05, 0.1, 0.5, 1, and 5 mM
[7] = 298 and 310 K, pHs 7.4, 6.0 and 8.0

concentrations at which fluorescence intensity of HSA decreased [3, 7]: 5–10,000 μM
concentrations at which fluorescence intensity of HSA decreased ([3]; PBS pH 7.4, 298 K, 1 μM HSA): 5–10,000 μM
fluorescence quenching mechanism [3]: static quenching mechanism
Gibbs binding free energy change ΔG ([3]; pH 6.0, 298 K): -4.178 kcal/mol
Stern-Volmer quenching constant KSV ± SE ([3]; pH 6.0, 298 K): 4.4982 ± 2.10 × 10^3 L mole^−1
number of binding site n ± SE ([3]; pH 6.0, 298 K): 0.8623 ± 0.05
quenching rate constant Kq ± SE ([3]; pH 6.0, 298 K): 0.8996 ± 0.42 × 10^12 L. mole^−1 s^−1
Gibbs binding free energy change ΔG ([3]; pH 6.0, 310 K): -3.769 kcal/mol
Stern-Volmer quenching constant KSV ± SE ([3]; pH 6.0, 310 K): 4.2857 ± 0.93 × 10^3 L mole^−1
number of binding site n ± SE ([3]; pH 6.0, 310 K): 0.9016 ± 0.06
quenching rate constant Kq ± SE ([3]; pH 6.0, 310 K): 0.8572 ± 0.19 × 10^12 L. mole^−1 s^−1
enthalpy change ΔH ([3]; pH 6.0): -14.3 kcal/mol
entropy change ΔS ([3]; pH 6.0): −142.12 J. mol^−1 K^−1
Gibbs binding free energy change ΔG ([3]; pH 7.4, 298 K): -2.753 kcal/mol
Stern-Volmer quenching constant KSV ± SE ([3]; pH 7.4, 298 K): 3.0657 ± 1.18 × 10^3 L mole^−1
number of binding site n ± SE ([3]; pH 7.4, 298 K): 0.6130 ± 0.05
quenching rate constant Kq ± SE ([3]; pH 7.4, 298 K): 0.6131 ± 0.24 × 10^12 L. mole^−1 s^−1
Gibbs binding free energy change ΔG ([3]; pH 7.4, 310 K): -2.36 kcal/mol
Stern-Volmer quenching constant KSV ± SE ([3]; pH 7.4, 310 K): 2.7164 ± 0.27 × 10^3 L mole^−1
number of binding site n ± SE ([3]; pH 7.4, 310 K): 0.7235 ± 0.05
quenching rate constant Kq ± SE ([3]; pH 7.4, 310 K): 0.5433 ± 0.05 × 10^12 L. mole^−1 s^−1
enthalpy change ΔH ([3]; pH 7.4): -12.42 kcal/mol
entropy change ΔS ([3]; pH 7.4): −135.72 J. mol^−1 K^−1
Gibbs binding free energy change ΔG ([3]; pH 8.0, 298 K): -3.623 kcal/mol
Stern-Volmer quenching constant KSV ± SE ([3]; pH 8.0, 298 K): 1.8046 ± 0.51 × 10^3 L mole^−1
number of binding site n ± SE ([3]; pH 8.0, 298 K): 0.8005 ± 0.11
quenching rate constant Kq ± SE ([3]; pH 8.0, 298 K): 0.3609 ± 0.10 × 10^12 L. mole^−1 s^−1
Gibbs binding free energy change ΔG ([3]; pH 8.0, 310 K): -3.382 kcal/mol
Stern-Volmer quenching constant KSV ± SE ([3]; pH 8.0, 310 K): 1.4572 ± 0.25 × 10^3 L mole^−1
number of binding site n ± SE ([3]; pH 8.0, 310 K): 1.0784 ± 0.29
quenching rate constant Kq ± SE ([3]; pH 8.0, 310 K): 0.2914 ± 0.05 × 10^12 L. mole^−1 s^−1
enthalpy change ΔH ([3]; pH 8.0): -9.661 kcal/mol
entropy change ΔS ([3]; pH 8.0): −84.76 J. mol^−1 K^−1
Structure (SMILES): O=C(O)c1ccc(O)cc1 [4-HBA, 4-Hydroxybenzoic acid]
cell viability percentage ([1]; K562, 10 mM, 48 h): did not significantly change
cell viability percentage vs control group [1, 6]: did not significantly change
viability at 72 h, 10 mM [2]: 90.3 ± 0.96%
viability at 96 h, 10 mM [2]: 87.6 ± 1.01%
morphological changes in treated cells (K562 cancer cells): rough cells, shrinking cells, irregular shape cells, and membrane blebbing
cell viability percentage vs control group [4, 6]: did not significantly change
viability at 48 h, 10 mM [5]: 75.4 ± 8.61%
viability at 72 h, 10 mM [5]: 70.4 ± 5.21%
viability at 96 h, 10 mM [5]: 66.3 ± 7.67%

concentrations at which fluorescence intensity of HSA decreased [3, 7]: 2,000 to 10,000 μM
concentrations at which fluorescence intensity of HSA decreased ([3]; PBS pH 7.4, 298 K, 1 μM HSA): 2,000 to 10,000 μM
fluorescence quenching mechanism [3]: dynamic quenching mechanism
Gibbs binding free energy change ΔG ([3]; pH 6.0, 298 K): -3.411 kcal/mol
Stern-Volmer quenching constant KSV ± SE ([3]; pH 6.0, 298 K): 1.2621 ± 0.19 × 10^3 L mole^−1
number of binding site n ± SE ([3]; pH 6.0, 298 K): 0.7071 ± 0.08
quenching rate constant Kq ± SE ([3]; pH 6.0, 298 K): 0.2524 ± 0.04 × 10^12 L. mole^−1 s^−1
Gibbs binding free energy change ΔG ([3]; pH 6.0, 310 K): -3.109 kcal/mol
Stern-Volmer quenching constant KSV ± SE ([3]; pH 6.0, 310 K): 1.4092 ± 0.09 × 10^3 L mole^−1
number of binding site n ± SE ([3]; pH 6.0, 310 K): 0.6174 ± 0.08
quenching rate constant Kq ± SE ([3]; pH 6.0, 310 K): 0.2818 ± 0.02 × 10^12 L. mole^−1 s^−1
enthalpy change ΔH ([3]; pH 6.0): -10.9 kcal/mol
entropy change ΔS ([3]; pH 6.0): −105.08 J. mol^−1 K^−1
Gibbs binding free energy change ΔG ([3]; pH 7.4, 298 K): -2.737 kcal/mol
Stern-Volmer quenching constant KSV ± SE ([3]; pH 7.4, 298 K): 0.7564 ± 0.03 × 10^3 L mole^−1
number of binding site n ± SE ([3]; pH 7.4, 298 K): 0.5786 ± 0.03
quenching rate constant Kq ± SE ([3]; pH 7.4, 298 K): 0.1513 ± 0.01 × 10^12 L. mole^−1 s^−1
Gibbs binding free energy change ΔG ([3]; pH 7.4, 310 K): -2.35 kcal/mol
Stern-Volmer quenching constant KSV ± SE ([3]; pH 7.4, 310 K): 0.8312 ± 0.09 × 10^3 L mole^−1
number of binding site n ± SE ([3]; pH 7.4, 310 K): 0.3816 ± 0.09
quenching rate constant Kq ± SE ([3]; pH 7.4, 310 K): 0.1662 ± 0.02 × 10^12 L. mole^−1 s^−1
enthalpy change ΔH ([3]; pH 7.4): -12.45 kcal/mol
entropy change ΔS ([3]; pH 7.4): −136.42 J. mol^−1 K^−1
Gibbs binding free energy change ΔG ([3]; pH 8.0, 298 K): -3.069 kcal/mol
Stern-Volmer quenching constant KSV ± SE ([3]; pH 8.0, 298 K): 0.7592 ± 0.06 × 10^3 L mole^−1
number of binding site n ± SE ([3]; pH 8.0, 298 K): 0.6340 ± 0.04
quenching rate constant Kq ± SE ([3]; pH 8.0, 298 K): 0.1518 ± 0.01 × 10^12 L. mole^−1 s^−1
Gibbs binding free energy change ΔG ([3]; pH 8.0, 310 K): -2.99 kcal/mol
Stern-Volmer quenching constant KSV ± SE ([3]; pH 8.0, 310 K): 1.0384 ± 0.07 × 10^3 L mole^−1
number of binding site n ± SE ([3]; pH 8.0, 310 K): 0.5257 ± 0.08
quenching rate constant Kq ± SE ([3]; pH 8.0, 310 K): 0.2077 ± 0.01 × 10^12 L. mole^−1 s^−1
enthalpy change ΔH ([3]; pH 8.0): -5.062 kcal/mol
entropy change ΔS ([3]; pH 8.0): −27.97 J. mol^−1 K^−1
Structure (SMILES): COc1cc(C(=O)O)ccc1O [VA, 4-hydroxy-3-methoxybenzoic acid]
cell viability percentage vs control group ([1]; 0.01, 0.05, 0.1, 0.5, and 1 mM): did not significantly change
viability at 48 h, 5 mM [2]: 79.8 ± 3.98%
viability at 48 h, 10 mM [2]: 70.6 ± 2.93%
viability at 72 h, 5 mM [2]: 81.3 ± 6.51%
viability at 72 h, 10 mM [2]: 58 ± 5.46%
viability at 96 h, 5 mM [2]: 82.9 ± 5.89%
viability at 96 h, 10 mM [2]: 56.7 ± 18.2%
morphological changes in treated cells (K562 cancer cells): rough cells, shrinking cells, irregular shape cells, and membrane blebbing
cell viability percentage vs control group ([4]; 0.01, 0.05, 0.1, 0.5, and 1 mM): did not significantly change
viability at 48 h, 5 mM [5]: 75.3 ± 6.23%
viability at 48 h, 10 mM [5]: 53.5 ± 10.7%
viability at 72 h, 5 mM [5]: 70.7 ± 11.1%
viability at 72 h, 10 mM [5]: 41 ± 5.78%
viability at 96 h, 5 mM [5]: 65.5 ± 2.36%
viability at 96 h, 10 mM [5]: 35.9 ± 3.61%

Reference: publication PMC8278208 (Toxicology Reports, 2021)
